In ChEMBL document CHEMBL4396873, “Discovery of Potent, Selective, and Short-Acting Peptidic V2 Receptor Agonists” (J Med Chem, 2019):
Calls of active or inactive are those of the source. No cut-off for these calls is given here. Numbered stars: 1 amine (or outer) side, 2 acyl side, 3 side chain; on linkers, the order of the positions; unused ones are H or OH. Bridge positions count the residues as written; N and C are the ends. Square brackets hold non-standard residues; d marks the D form. Peptide text beside a SMILES is read from it. * marks the point of attachment. Phe(4-Cl) = N[C@@H](Cc1ccc(Cl)cc1)C(=O)O; Phe(4-Et) = CCc1ccc(C[C@H](N)C(=O)O)cc1; Phe(4-F) = N[C@@H](Cc1ccc(F)cc1)C(=O)O; 2Thi = N[C@@H](Cc1cccs1)C(=O)O; X2 = N=C(N)NCCC[C@H](CO)N*; hCys = N[C@@H](CCS)C(=O)O; Agmatine = N=C(N)NCCCCN*; X1 = O=C(CCC[*:2])[*:1]; X3 = O=C(CC[*:2])[*:1]

What was measured:
[1] = Clearance in Sprague-Dawley rat at 0.1 mg/kg, iv administered as cassette dose by LC-MS/MS analysis; type: ADME, organism-based; conditions: in vivo
[2] = molecular target: T1, Oxytocin receptor (Homo sapiens, UniProt P30559); assay: Agonist activity at human OTR stably expressed in CHOK1 cells by NFAT-luciferase reporter gene assay; type: cell-based
T1 sequence (P30559 whole entry): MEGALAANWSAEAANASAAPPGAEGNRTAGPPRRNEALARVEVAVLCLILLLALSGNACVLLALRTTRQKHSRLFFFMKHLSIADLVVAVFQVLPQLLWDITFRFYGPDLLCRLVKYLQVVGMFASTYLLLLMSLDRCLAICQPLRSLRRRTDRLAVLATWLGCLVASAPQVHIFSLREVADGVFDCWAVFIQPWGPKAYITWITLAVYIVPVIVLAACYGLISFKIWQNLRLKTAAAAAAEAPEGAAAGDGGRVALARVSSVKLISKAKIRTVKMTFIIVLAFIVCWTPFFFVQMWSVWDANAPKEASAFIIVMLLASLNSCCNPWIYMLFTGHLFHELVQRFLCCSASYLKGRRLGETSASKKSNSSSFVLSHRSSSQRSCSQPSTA

[3] = Protein binding in rat plasma at 200 to 1000 ng/ml measured after 15 mins by UC-LC/MS/MS analysis; type: ADME, cell-free; conditions: read-out: PPB (converted)
How it was run: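 Peptide spiked into rat plasma to final 200-1000 ng/mL, incubated 15 min at 37 °C, ultracentrifuged at 773,000 xg for 30 min at 37 °C; middle-layer sample quantified by LC/MS/MS; binding (%) = (Ci − Cm)/Ci × 100; quadruplicate.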

[4] = molecular target: T2, Oxytocin receptor (Homo sapiens) (UniProt P30559); assay: Agonist activity at human OTR stably expressed in CHOK1 cells by NFAT-luciferase reporter gene assay relative to control; type: cell-based
T2 sequence (whole entry): T1 sequence (P30559 whole entry)

[5] = molecular target: Vasopressin V1a receptor (Homo sapiens, UniProt P37288); assay: Agonist activity at recombinant human V1a receptor expressed in HEK293 cells up to 1000 nM measured after 5 hrs by luciferase reporter gene assay; type: cell-based; conditions: hek293, 5 h
Chain of Vasopressin V1a receptor (P37288 whole entry): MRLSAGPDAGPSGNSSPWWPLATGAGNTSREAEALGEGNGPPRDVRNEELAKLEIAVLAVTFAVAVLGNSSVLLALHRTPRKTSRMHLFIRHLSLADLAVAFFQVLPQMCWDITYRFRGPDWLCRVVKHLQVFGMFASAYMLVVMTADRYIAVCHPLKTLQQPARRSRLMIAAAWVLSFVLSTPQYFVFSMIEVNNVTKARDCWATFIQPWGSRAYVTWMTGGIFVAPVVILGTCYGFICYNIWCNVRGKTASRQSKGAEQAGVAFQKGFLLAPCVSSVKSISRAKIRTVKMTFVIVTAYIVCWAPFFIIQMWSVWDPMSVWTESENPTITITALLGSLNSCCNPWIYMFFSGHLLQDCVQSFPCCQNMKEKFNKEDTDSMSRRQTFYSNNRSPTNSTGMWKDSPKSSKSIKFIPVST

[6] = Non-renal clearance in nephrectomized Sprague-Dawley rat at 0.1 mg/kg, iv administered as cassette dose by LC-MS/MS analysis; type: ADME, organism-based; conditions: in vivo
[7] = molecular target: Vasopressin V2 receptor (Homo sapiens, UniProt P30518); assay: Agonist activity at recombinant human V2 receptor expressed in HEK293 cells measured after 5 hrs by cAMP response element driven luciferase reporter gene assay; type: functional, cell-based
Chain of Vasopressin V2 receptor (Homo sapiens, UniProt P30518) (P30518 whole entry): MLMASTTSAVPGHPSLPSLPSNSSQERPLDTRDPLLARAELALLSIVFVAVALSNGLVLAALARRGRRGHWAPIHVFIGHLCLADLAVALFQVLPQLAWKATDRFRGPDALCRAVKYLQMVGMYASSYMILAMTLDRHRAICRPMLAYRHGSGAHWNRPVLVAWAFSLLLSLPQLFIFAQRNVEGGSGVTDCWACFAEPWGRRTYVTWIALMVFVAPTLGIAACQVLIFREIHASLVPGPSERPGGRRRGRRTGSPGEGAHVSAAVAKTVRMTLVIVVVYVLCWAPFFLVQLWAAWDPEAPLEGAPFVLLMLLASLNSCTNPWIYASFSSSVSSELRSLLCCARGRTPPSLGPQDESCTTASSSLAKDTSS

[8] = molecular target: T2, Oxytocin receptor (Homo sapiens); assay: Agonist activity at human OTR stably expressed in CHOK1 cells up to 10000 nM by NFAT-luciferase reporter gene assay; type: cell-based
[9] = Elimination half life in Sprague-Dawley rat at 0.1 mg/kg, iv administered as cassette dose by LC-MS/MS analysis; type: ADME, organism-based; conditions: in vivo, read-out: beta t1/2
[10] = tested on: Rattus norvegicus; assay: Antidiuretic activity in hydrated-euvolemic Sprague-Dawley rat assessed as effective plasma concentration causing half-maximal suppression of urine output administered as iv infusion for 180 mins measured during compound dosing; type: functional, organism-based; conditions: 3 h
[11] = tested on: Rattus norvegicus; assay: Antidiuretic activity in hydrated-euvolemic Sprague-Dawley rat assessed as suppression of urine output at 30 pM administered as iv infusion for 180 mins measured immediately; type: functional, organism-based
[12] = tested on: Rattus norvegicus; assay: Antidiuretic activity in hydrated-euvolemic Sprague-Dawley rat assessed as suppression of urine output by measuring cumulative urine weight administered as iv infusion for 180 mins measured during compound dosing; type: functional
[13] = tested on: Rattus norvegicus; assay: Antidiuretic activity in hydrated-euvolemic Sprague-Dawley rat assessed as suppression of urine output at 30 to 100 pM administered as iv infusion for 180 mins measured within 1 hr; type: functional, organism-based
[14] = tested on: Rattus norvegicus; assay: Antidiuretic activity in hydrated-euvolemic Sprague-Dawley rat assessed as suppression of urine output at MED administered as iv infusion for 180 mins measured during compound dosing relative to control; type: functional
[15] = Half life in iv dosed Sprague-Dawley rat by LC-MS/MS analysis; type: ADME, organism-based; conditions: in vivo
[16] = tested on: Rattus norvegicus; assay: Antidiuretic activity in hydrated-euvolemic Sprague-Dawley rat assessed as suppression of urine output administered as iv infusion for 180 mins measured during compound dosing; type: functional, organism-based
[17] = molecular target: Vasopressin V2 receptor (Rattus norvegicus, UniProt Q00788); assay: Agonist activity at recombinant rat V2 receptor expressed in HEK293 cells measured after 5 hrs by cAMP response element driven luciferase reporter gene assay; type: functional, cell-based
Chain of Vasopressin V2 receptor (Rattus norvegicus, UniProt Q00788) (Q00788 whole entry, the tested form may be a part): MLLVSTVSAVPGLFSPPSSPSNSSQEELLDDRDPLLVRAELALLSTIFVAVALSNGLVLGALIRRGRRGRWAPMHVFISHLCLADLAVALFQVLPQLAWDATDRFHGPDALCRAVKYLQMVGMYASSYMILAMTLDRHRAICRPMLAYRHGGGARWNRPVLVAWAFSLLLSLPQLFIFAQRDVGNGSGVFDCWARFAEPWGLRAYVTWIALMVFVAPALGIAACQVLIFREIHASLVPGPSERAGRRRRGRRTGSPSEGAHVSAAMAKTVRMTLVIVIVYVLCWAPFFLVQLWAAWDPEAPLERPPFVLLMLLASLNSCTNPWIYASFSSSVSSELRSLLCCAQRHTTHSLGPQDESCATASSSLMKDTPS

[18] = tested on: Rattus norvegicus; assay: Antidiuretic activity in hydrated-euvolemic Sprague-Dawley rat assessed as suppression of urine output by measuring cumulative urine weight at 30 to 100 pM administered as iv infusion for 180 mins measured up to 300 mins; type: functional
[19] = molecular target: Vasopressin V2 receptor (Rattus norvegicus) (UniProt Q00788); assay: Agonist activity at recombinant rat V2 receptor expressed in HEK293 cells measured after 5 hrs by cAMP response element driven luciferase reporter gene assay relative to control; type: functional, cell-based
Chain of Vasopressin V2 receptor (Rattus norvegicus) (Q00788 whole entry): as the sequence (Q00788 whole entry, the tested form may be a part) above

SMILES	clearance [1] [mL/min/kg]	EC50 [2] [nM]	fraction unbound at […] [3]	Activity [5]	CL [6] [%]	EC50 [7] [nM]	Activity [8]	also measured
CC(C)[C@@H]1NC(=O)[C@H](Cc2cccs2)NC(=O)[C@H](Cc2ccc(Cl)cc2)NC(=O)CCCSC[C@@H](C(=O)N2CSC[C@H]2C(=O)N[C@H](CCCNC(=N)N)C(=O)NCc2ccccc2)NC(=O)[C@H](CC(N)=O)NC1=O	38	140	0.09	Not Active	100			Efficacy [4]: 32%
CC(C)[C@@H]1NC(=O)[C@H](Cc2ccc(F)cc2)NC(=O)[C@H](Cc2ccc(Cl)cc2)NC(=O)CCCSC[C@@H](C(=O)N2CCC[C@H]2C(=O)N[C@@H](CO)CCCNC(=N)N)NC(=O)[C@H](CC(N)=O)NC1=O ([Phe(4-Cl)][Phe(4-F)]VNCP-X2; linker N-5 via X1)	3.8	> 10000	0.07	Not Active				
CC(C)[C@@H]1NC(=O)[C@H](Cc2cccs2)NC(=O)[C@H](Cc2ccc(Cl)cc2)NC(=O)CCCSC[C@@H](C(=O)N2CCC[C@H]2C(=O)N[C@@H](CO)CCCNC(=N)N)NC(=O)[C@H](CC(N)=O)NC1=O ([Phe(4-Cl)][2Thi]VNCP-X2; linker N-5 via X1)	4	> 10000	0.2	Not Active				
CCNC(=O)[C@@H](CCCNC(=N)N)NC(=O)[C@@H]1CCCN1C(=O)[C@@H]1CSSCCC(=O)N[C@@H](Cc2ccc(Cl)cc2)C(=O)N[C@@H](Cc2cccs2)C(=O)N[C@@H](C(C)C)C(=O)N[C@@H](CC(N)=O)C(=O)N1	11		0.12	Not Active	81	0.32	inactive	
CC(C)[C@@H]1NC(=O)[C@H](Cc2ccc(F)cc2)NC(=O)[C@H](Cc2ccc(Cl)cc2)NC(=O)CCCSC[C@@H](C(=O)N2CSC[C@H]2C(=O)N[C@H](CCCNC(=N)N)C(=O)NCCc2cccs2)NC(=O)[C@H](CC(N)=O)NC1=O	27		0.04	Not Active	100	0.3	inactive	
CCc1ccc(C[C@@H]2NC(=O)CCCSC[C@@H](C(=O)N3CCC[C@H]3C(=O)N[C@@H](CO)CCCNC(=N)N)NC(=O)[C@H](CC(N)=O)NC(=O)[C@H](C(C)C)NC(=O)[C@H](Cc3cccs3)NC2=O)cc1 ([Phe(4-Et)][2Thi]VNCP-X2; linker N-5 via X1)	9.4	> 10000	0.16	Not Active	80	0.35		
CC(C)[C@@H]1NC(=O)[C@H](Cc2cccs2)NC(=O)[C@H](Cc2ccc(Cl)cc2)NC(=O)CCSCC[C@@H](C(=O)N2CCC[C@H]2C(=O)N[C@@H](CO)CCCNC(=N)N)NC(=O)[C@H](CC(N)=O)NC1=O ([Phe(4-Cl)][2Thi]VN[hCys]P-X2; linker N-5 via X3)	2.8	> 10000	0.11	Not Active	66			
CC(C)[C@@H]1NC(=O)[C@H](Cc2cccs2)NC(=O)[C@H](Cc2ccc(Cl)cc2)NC(=O)CCCSC[C@@H](C(=O)N2CCC[C@H]2C(=O)NCCCCNC(=N)N)NC(=O)[C@H](CC(N)=O)NC1=O ([Phe(4-Cl)][2Thi]VNCP-Agmatine; linker N-5 via X1)	14		0.15	Not Active	57		inactive	half-life [9]: 16 min; EC50 [10]: 0.00064 nM; Activity [11]: inactive; Activity [12]: 5 g; Activity [13]: inactive; Activity [14]: 80%; half-life [15]: 20 min; Activity [16]: Dose-dependent effect; EC50 [17]: 0.02 nM; Activity [18]: 1.3 g; Efficacy [19]: 99%
